Source: PubChem BioAssay
Only some compounds are listed: those with a hit (about 1.5% of all), similar ones and a draw of the others.
APJ antag – antagonists of human APJ apelin receptor. 0.32% of 330,000 active. P35414. CHO-K1 APJ beta-arrestin complementation, luminescence. inhibition, % at 20 µM;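 active = inhibition above about 40% at 20 µM, limit read from the data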;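 also: cells challenged with 10 nM apelin-13 agonist together with compound; plate controls were apelin-13 plus DMSO wells for no effect and DMSO wells lacking apelin-13 for full effect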
APJ ag – agonists of human APJ apelin receptor | P35414 | CHO-K1 APJ PathHunter beta-arrestin, luminescence; 0% DMSO wells, 100% apelin | activation, % at 20 µM | 0.11% of 330,000 active;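 active = activation more than six SD over the plate average, tested at 20 µM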;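 also: 0% = DMSO alone and 100% = apelin-13 at 10 nM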
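system = engineered CHO-K1 APJ arrestin reporter cells | input = 1000 cells per well | timing = overnight seeding, 90 min compound at 25 °C, 1 h detection | measured by = enzyme-fragment complementation luminescence | read-out = beta-arrestin recruitment to APJ as agonist activity, luminescent signal | control set = negative DMSO alone, positive Apelin-13 at 10 nM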
EBI2 block – EBI2 (human) antagonism; inhibition, % at 5 µM; AID 651636; 0.81% of 360,000 active; EBI2 beta-arrestin recruitment, luminescence, 7a,25-OHC stimulated; P32249; in the data active = inhibition above about 38%;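 also: enzyme fragment complementation signal reports receptor beta-arrestin coupling in cells; 0% = agonist plus DMSO wells and 100% = wells without agonist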
CCR6 antagonist – blocks CCL20-driven beta-arrestin recruitment at human CCR6. P51684. CHO-K1 CCR6 PathHunter beta-arrestin, luminescence, CCL20-stimulated. inhibition, % at 20 µM. 0.49% of 340,000 active;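 active = compounds whose inhibition of the agonist-driven luminescence signal at 20 µM reaches about 50%, limit read from the data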;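 also: cells stimulated with CCL20 at 14 nM final; plate controls were DMSO with CCL20 for no effect and DMSO without agonist for full effect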
Target sequence (P51684 whole entry, looked up): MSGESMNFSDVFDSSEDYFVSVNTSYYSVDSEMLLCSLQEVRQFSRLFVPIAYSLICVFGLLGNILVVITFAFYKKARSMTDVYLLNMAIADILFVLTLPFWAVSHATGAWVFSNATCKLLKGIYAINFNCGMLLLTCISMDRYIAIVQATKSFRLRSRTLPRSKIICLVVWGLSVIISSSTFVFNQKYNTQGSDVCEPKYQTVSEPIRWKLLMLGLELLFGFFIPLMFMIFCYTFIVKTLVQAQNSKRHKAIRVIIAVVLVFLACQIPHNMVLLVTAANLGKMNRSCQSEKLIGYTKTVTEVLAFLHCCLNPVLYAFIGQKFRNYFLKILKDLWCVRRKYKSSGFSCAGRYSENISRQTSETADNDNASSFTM
CXCR6 inh – CXCR6 (human) receptor inhibition. O00574. CHO-K1 PathHunter CXCR6 beta-arrestin, luminescence. inhibition, % at 20 µM. 0.36% of 360,000 active. AID 602244; in the data active = inhibition above about 34%, passing the limit was not always enough;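 also: antagonist mode with CXCL16 agonist at 10 nM final; 0% = 10 nM CXCL16 with DMSO and 100% = unstimulated wells without agonist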
CXCR6 confirm – confirmation of human CXCR6 receptor antagonists; inhibition, % at 20 µM; 65% of 700 active; CHO-K1 CXCR6 PathHunter beta-arrestin, luminescence; AID 602409; shares compounds with CXCR6 inh;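 active = mean inhibition over four retests above 40%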;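 also: receptor stimulated with 10 nM CXCL16 agonist; beta-galactosidase fragment complementation upon beta-arrestin recruitment to receptor; plate controls were CXCL16 plus DMSO for no effect and DMSO without CXCL16 for full effect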
* marks the source's active call; other numbers are inactive results.

What do the screens show for `CCOc1ccc(CN2CCN(Cc3cn(CC)nc3C)CC2CCO)cc1` (configuration not stated)?
APJ antag: 11; APJ ag: -3; EBI2 block: 1; CCR6 antagonist: -10; CXCR6 inh: 47*; CXCR6 confirm: 2

Results for O=C(NC(=S)N(Cc1ccccc1)Cc1ccccc1)c1ccccc1F ?
APJ antag: 10; APJ ag: -4; EBI2 block: 0; CCR6 antagonist: 24; CXCR6 inh: 36*; CXCR6 confirm: 25

Results for Cc1nnc(N/N=C/c2cccc(OCc3ccc(Cl)c(Cl)c3)c2)n1N ?
APJ antag: -17; APJ ag: 2; EBI2 block: 0; CCR6 antagonist: 1; CXCR6 inh: -2

What do the screens show for `CCOCC(=O)N1CCC(Cc2ccccc2)CC1`?
APJ antag: 6; APJ ag: 1; EBI2 block: 10; CCR6 antagonist: -6; CXCR6 inh: -17

How did CCCNC(=O)c1nnsc1S(=O)(=O)c1ccc(Cl)cc1 do in these assays?
APJ antag: 23; APJ ag: -3; EBI2 block: 12; CCR6 antagonist: 74*; CXCR6 inh: 65*; CXCR6 confirm: 83*

Results for CCOC(=O)CS(=O)(=O)c1nc(-c2ccccc2)cc(C(F)(F)F)n1 ?
APJ antag: 30; APJ ag: -4; EBI2 block: 20; CCR6 antagonist: 23; CXCR6 inh: 51*; CXCR6 confirm: 44*

How did O=c1ccn(Cc2ccccc2)c(SCc2ccccc2)n1 do in these assays?
EBI2 block: 4; CCR6 antagonist: 6; CXCR6 inh: 7

Results for COc1ccc2c(c1O)C(=O)c1ccccc1C2=O ?
APJ antag: -107; APJ ag: 2

How did O=C(Cc1ccc(NC(=O)C2CCCN(C(=O)C3CCCCC3)C2)cc1)Nc1cccc(C(=O)N2CCCC2)c1 (configuration not stated) do in these assays?
EBI2 block: -2; CCR6 antagonist: 1; CXCR6 inh: 91*; CXCR6 confirm: 19

Results for Cc1ccsc1CN(C)C(=O)CN1C(=O)NC2(CCCCC2C)C1=O (configuration not stated) ?
APJ antag: 4; APJ ag: -4; EBI2 block: -2; CCR6 antagonist: 8; CXCR6 inh: 1

How did C=CCNc1sc(C(=O)c2ccc(C)cc2)c(N)c1C#N do in these assays?
APJ antag: 15; APJ ag: 0; EBI2 block: 4; CCR6 antagonist: 0; CXCR6 inh: 55*; CXCR6 confirm: 16

How did Cc1ccnc(NC(=O)c2cccc(NC(=O)CC3SC(N4CCCCC4)=NC3=O)c2)c1 (configuration not stated) do in these assays?
APJ antag: -42; APJ ag: 2; EBI2 block: -3; CCR6 antagonist: 6; CXCR6 inh: -2

Results for COc1ccc(-c2nc3c(c(=O)[nH]c(=O)n3Cc3ccccc3)n2C)cc1 ?
APJ antag: -2; APJ ag: -3; EBI2 block: 10; CCR6 antagonist: 6; CXCR6 inh: 15

What do the screens show for `O=C(c1ccccc1)c1ccccc1N1C(=O)C=CC1=O`?
APJ antag: 27; APJ ag: 1; EBI2 block: 4; CXCR6 inh: 74*; CXCR6 confirm: 16

How did COc1ccc(S(=O)(=O)N2CCN(Cc3ccc4c(c3)OCO4)CC2)cc1F do in these assays?
APJ antag: -5; APJ ag: -2; EBI2 block: -6; CCR6 antagonist: 13; CXCR6 inh: -5

What do the screens show for `Cc1sc(Cc2nc(O)cs2)nc1-c1ccccc1`?
APJ antag: 45*; APJ ag: -9; EBI2 block: 5; CCR6 antagonist: 33; CXCR6 inh: 52*; CXCR6 confirm: 38

How did CN1CCN(C(c2ccc(C(F)(F)F)cc2)c2cc(Cl)c3cccnc3c2O)CC1 (configuration not stated) do in these assays?
APJ antag: 13; APJ ag: -3

How did Cc1cc(C)cc(NC(=O)C(NCC2CCCO2)c2ccccc2)c1 (configuration not stated) do in these assays?
APJ antag: -15; APJ ag: -3; EBI2 block: 5; CCR6 antagonist: 8; CXCR6 inh: 60*; CXCR6 confirm: 10

What do the screens show for `CC(=O)c1ccc(Nc2ccc([N+](=O)[O-])c3nonc23)cc1`?
APJ antag: 36; APJ ag: -5; EBI2 block: 7; CCR6 antagonist: 40; CXCR6 inh: 32

Results for CCOc1ccc(NCc2cc3c(C(C)(C)C)nn(-c4ccccc4)c3[nH]c2=O)cc1 ?
APJ antag: 18; APJ ag: -4; EBI2 block: 18; CCR6 antagonist: 23; CXCR6 inh: 48*; CXCR6 confirm: 25

How did CCOC(=O)C1=C(COC(=O)c2ncc(Cl)c(Cl)c2Cl)NC(=O)NC1C (configuration not stated) do in these assays?
APJ antag: -52; APJ ag: 4; EBI2 block: 6; CCR6 antagonist: -16; CXCR6 inh: -16

How did O=C(N/N=C/c1ccc(-c2cccc([N+](=O)[O-])c2)o1)c1cccs1 do in these assays?
APJ antag: -1; APJ ag: -3; EBI2 block: 0; CCR6 antagonist: 3; CXCR6 inh: -5

Results for COC(=O)c1[nH]c(=O)c2ccccc2c1OCc1ccccc1 ?
APJ antag: 8; APJ ag: 2; EBI2 block: -1; CCR6 antagonist: 6; CXCR6 inh: 6

Results for CC(=O)NS(=O)(=O)c1ccc(NC(=O)CC(C)c2ccccc2)cc1 (configuration not stated) ?
APJ antag: -2; APJ ag: -5; EBI2 block: 9; CCR6 antagonist: 7; CXCR6 inh: 2

What do the screens show for `Cc1cc(O)c(-c2cc(O)c(C)cc2O)cc1O`?
APJ antag: 0; APJ ag: 10; EBI2 block: 27; CXCR6 inh: 64*; CXCR6 confirm: 80*

What do the screens show for `C=CC[C@H](CC(=O)N(CCO)Cc1ccccc1)C(=O)N[C@H](COC(=O)[C@H](CC=C)CC(=O)OC(C)(C)C)Cc1ccccc1`?
APJ antag: 8; APJ ag: -3; EBI2 block: 8; CCR6 antagonist: 29; CXCR6 inh: 42*; CXCR6 confirm: 25

Results for COc1ccc(N2C[C@H](CSC)[C@@H](CC(=O)Nc3ccccc3)C2=O)cc1 ?
EBI2 block: -6; CXCR6 inh: 43*; CXCR6 confirm: 23

How did CCOc1ccccc1NC(=O)c1nc(S(=O)(=O)Cc2ccccc2)ncc1Cl do in these assays?
APJ antag: 18; APJ ag: -9; EBI2 block: 46*; CCR6 antagonist: 51*; CXCR6 inh: 56*; CXCR6 confirm: 53*

How did Cc1ccc(C(=O)N[C@H](C(=O)NC2CCCCCCC2)C(C)C)cc1 do in these assays?
APJ antag: -10; APJ ag: -4; EBI2 block: 2; CCR6 antagonist: 1; CXCR6 inh: 1

What do the screens show for `O=C(CSc1nnc(-c2ccncc2)o1)NC1C2CC3CC(C2)CC1C3` (configuration not stated)?
APJ antag: -4; APJ ag: 0; EBI2 block: -3; CCR6 antagonist: 14; CXCR6 inh: 0
